Data: ChEMBL document CHEMBL2057084, “Discovery of benzylisothioureas as potent divalent metal transporter 1 (DMT1) inhibitors” (Bioorg Med Chem Lett, 2012)
Activity calls are given as the source filed them. The calls are words filed in the database; no cut-off is given here.

What was measured:
[1] = Inhibition of human DMT1B-IRE expressed in CHO cells assessed as blockage of ferrous influx after 20 mins by calcein fluorescence quenching method; assay type: cell-based
In short: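 Calcein fluorescence quench assay for DMT1 (conditions detailed in supplementary data); IC50s are the average of at least two independent determinations.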

[2] = Apparent permeability across apical to basolateral side in human Caco2 cells; assay type: ADME, cell-based; details: Caco-2
In short: (§1)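 Caco-2 cell monolayers; apparent permeability measured in both directions (apical→basolateral and basolateral→apical); […].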

[3] = Apparent permeability across basolateral to apical side in human Caco2 cells; assay type: ADME, cell-based; details: Caco-2; in short: as §1
[4] = biological target: T1, Natural resistance-associated macrophage protein 1 (Homo sapiens, UniProt P49279); assay: Inhibition of NRAMP1 expressed in CHO cells; assay type: cell-based
T1 sequence (P49279 whole entry): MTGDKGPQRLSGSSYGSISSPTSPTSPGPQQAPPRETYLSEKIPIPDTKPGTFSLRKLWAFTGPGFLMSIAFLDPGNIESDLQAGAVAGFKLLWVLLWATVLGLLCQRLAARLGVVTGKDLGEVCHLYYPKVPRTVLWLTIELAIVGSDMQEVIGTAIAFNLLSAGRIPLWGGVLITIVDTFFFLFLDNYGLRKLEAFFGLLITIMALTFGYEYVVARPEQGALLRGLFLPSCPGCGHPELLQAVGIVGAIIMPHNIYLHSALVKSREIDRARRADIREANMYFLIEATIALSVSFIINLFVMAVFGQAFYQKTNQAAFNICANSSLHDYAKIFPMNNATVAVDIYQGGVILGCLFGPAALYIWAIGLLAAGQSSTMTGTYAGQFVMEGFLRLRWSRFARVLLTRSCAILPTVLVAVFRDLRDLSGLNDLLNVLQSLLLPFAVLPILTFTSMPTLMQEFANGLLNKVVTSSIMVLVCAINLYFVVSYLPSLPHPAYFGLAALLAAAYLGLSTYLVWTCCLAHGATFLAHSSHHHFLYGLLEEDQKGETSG

Rattus norvegicus [5] = assay: Inhibition of intestinal iron uptake in po dosed acute weanling rat model of iron hyperabsorption assessed as decrease of serum iron level administered after 1 hr post iron challenge; assay type: functional, organism-based
In short: (§2)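 Anemic conscious rats ([…], serum iron <50 µg/dL); test article dosed po in 5% DMSO, 10% EtOH, 30% PEG400, 35% propylene glycol, 20% water; 1 h later oral challenge of 1 mg/kg Fe2+ as ferrous sulfate; serum iron measured 1 h after challenge; 8 animals per group, mean ± SEM; one-way ANOVA with Dunnett's test versus vehicle group.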

Rattus norvegicus [6] = assay: Inhibition of intestinal iron uptake in acute weanling rat model of iron hyperabsorption assessed as decrease of serum iron level at 50 mg/kg, po administered after 1 hr post iron challenge; assay type: functional, organism-based; design: dose 50 mg/kg; in short: as §2
Rattus norvegicus [7] = assay: Inhibition of intestinal iron uptake in acute weanling rat model of iron hyperabsorption assessed as decrease of serum iron level at 25 mg/kg, po administered after 1 hr post iron challenge; assay type: functional, organism-based; design: dose 25 mg/kg; in short: as §2
Rattus norvegicus [8] = assay: Inhibition of intestinal iron uptake in acute weanling rat model of iron hyperabsorption assessed as decrease of serum iron level at 50 mg/kg, po administered after 1 hr post iron challenge relative to control; assay type: functional; in short: as §2
Rattus norvegicus [9] = assay: Toxicity in acute weanling rat model at 25 to 50 mg/kg, po; assay type: organism-based; design: dose 25-50 mg/kg, route oral; details: in vivo
In short: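 Rats in the acute iron hyperabsorption study (anemic, conscious) dosed po at 25 or 50 mg/kg in 5% DMSO, 10% EtOH, 30% PEG400, 35% propylene glycol, 20% water; clinical observations recorded during the study.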

Compound | IC50 [1] [nM] | Papp A→B [2] [×10⁻⁶ cm/s] | Papp B→A [3] [×10⁻⁶ cm/s] | IC50 [4] [nM] | inhibition (Rattus norvegicus [5]) | inhibition (Rattus norvegicus [6]) | inhibition (Rattus norvegicus [7]) | fold change (FC) (Rattus norvegicus [8]) | Activity (Rattus norvegicus [9])
Br.N=C(N)SCc1c(Br)ccc2c1sc1c(CSC(=N)N)c(Br)ccc12 | 860 | 4 | 2 | > 10000 |  |  |  |  | 
N=C(N)SCc1cccc2c1-c1c(CSC(=N)N)cccc1C2=O | > 15000 |  |  | > 10000 |  |  |  |  | 
Br.N=C(N)SCc1cc(F)ccc1Sc1cc(F)c(F)cc1CSC(=N)N | 600 | < 0.1 | 0.2 | > 10000 |  |  |  |  | 
N=C(N)SCc1ccccc1Oc1cc(Cl)ccc1CSC(=N)N | 15000 |  |  | > 10000 |  |  |  |  | 
N=C(N)SCc1ccccc1Oc1ccc(Cl)cc1CSC(=N)N | 1130 |  |  | > 10000 |  |  |  |  | 
N=C(N)SCc1ccccc1Sc1ccc(N)cc1CSC(=N)N | 910 |  |  | > 10000 |  |  |  |  | 
Br.N=C(N)SCc1cc(F)ccc1Oc1cc(F)ccc1CSC(=N)N | 840 | < 0.1 | 0.4 | > 10000 |  |  |  |  | 
Cc1ccc(CSC(=N)N)c(Sc2ccc(F)cc2CSC(=N)N)c1 | 1450 |  |  | > 10000 |  |  |  |  | 
Br.N=C(N)SCc1cc(F)ccc1Sc1ccc(C(F)(F)F)cc1CSC(=N)N | 690 | 0.1 | 3.8 | > 10000 |  |  |  |  | 
N=C(N)SCc1cccc2sc3cccc(CSC(=N)N)c3c12 | 5040 |  |  | > 10000 |  |  |  |  | 
N=C(N)SCc1cc(F)ccc1Sc1c(CSC(=N)N)cccc1[N+](=O)[O-] | 4150 |  |  | > 10000 |  |  |  |  | 
Br.N=C(N)SCc1cccc2c1sc1c(CSC(=N)N)c(Br)ccc12 | 750 | 1.3 | 0.2 | > 10000 |  |  |  |  | 
COc1ccc(Sc2ccccc2CSC(=N)N)c(CSC(=N)N)c1 | 1440 |  |  | > 10000 |  |  |  |  | 
N=C(N)SCc1cc(Cl)ccc1Oc1ccc([N+](=O)[O-])cc1CSC(=N)N | 2890 |  |  | > 10000 |  |  |  |  | 
N=C(N)SCc1ccccc1C(=O)c1cc(Cl)ccc1CSC(=N)N | 5200 |  |  | > 10000 |  |  |  |  | 
Cc1cccc(CSC(=N)N)c1Sc1ccccc1CSC(=N)N | 3770 |  |  | > 10000 |  |  |  |  | 
N=C(N)SCc1ccccc1C(=O)c1cc(F)ccc1CSC(=N)N | 2020 |  |  | > 10000 |  |  |  |  | 
N=C(N)SCc1ccccc1C(=O)c1ccc(Cl)cc1CSC(=N)N | 2920 |  |  | > 10000 |  |  |  |  | 
Br.CN(C)S(=O)(=O)c1ccc(Sc2ccc(F)cc2CSC(=N)N)c(CSC(=N)N)c1 | 950 | < 0.1 | 0.1 | > 10000 |  |  |  |  | 
CN(c1ccccc1CSC(=N)N)c1ccccc1CSC(=N)N | 730 |  |  | > 10000 |  |  |  |  | 
N=C(N)SCc1cc(Cl)ccc1Sc1ccc(Cl)cc1CSC(=N)N | 3020 |  |  | > 10000 |  |  |  |  | 

Stronger by IC50 [1], values ahead:

IC50 [1] [nM] | Papp A→B [2] [×10⁻⁶ cm/s] | Papp B→A [3] [×10⁻⁶ cm/s] | IC50 [4] [nM] | Compound | inhibition (Rattus norvegicus [5]) | inhibition (Rattus norvegicus [6]) | inhibition (Rattus norvegicus [7]) | fold change (FC) (Rattus norvegicus [8]) | Activity (Rattus norvegicus [9])
320 | < 0.1 | 0.2 | > 10000 | Br.N=C(N)SCc1cc(F)ccc1Oc1ccc(F)cc1CSC(=N)N |  |  |  |  | 
40 | 0.5 | 0.2 | > 10000 | Br.N=C(N)SCc1cc(F)cc2c1sc1c(CSC(=N)N)cc(Cl)cc12 |  |  |  |  | 
530 | 2.4 | 2.4 | > 10000 | Br.COc1ccc(Sc2ccc(F)cc2CSC(=N)N)c(CSC(=N)N)c1 |  |  |  |  | 
150 | 0.4 | 0.4 | > 10000 | Br.N=C(N)SCc1cc(F)ccc1Sc1ccc(F)cc1CSC(=N)N |  |  |  |  | 
90 | 5 | 1 | > 10000 | Br.N=C(N)SCc1c(F)ccc2c1oc1c(CSC(=N)N)c(F)ccc12 |  |  |  |  | 
150 |  |  | > 10000 | N=C(N)SCc1cccc2c1Oc1c(CSC(=N)N)cccc1S2 |  |  |  |  | 
260 | < 0.1 | < 0.1 | > 10000 | Br.N=C(N)SCc1cccc2c1sc1c(CSC(=N)N)cccc12 |  |  |  |  | 
320 | 1.3 | 1.4 | > 10000 | Br.N=C(N)SCc1ccccc1Sc1cc(F)c(F)cc1CSC(=N)N |  |  |  |  | 
340 | 0.1 | 0.2 | > 10000 | Br.N=C(N)SCc1ccccc1Oc1ccccc1CSC(=N)N | Dose-dependent effect | Active | Active | 8 | Non-toxic
90 |  |  | > 10000 | N=C(N)SCc1cccc2c1sc1c(CSC(=N)N)cc(F)cc12 |  |  |  |  | 
110 | 0.2 | 0.1 | > 10000 | Br.N=C(N)SCc1c(Br)ccc2c1oc1c(CSC(=N)N)c(Br)ccc12 |  |  |  |  | 
510 | 0.3 | 0.2 | > 10000 | Br.N=C(N)SCc1ccccc1Sc1cc(F)ccc1CSC(=N)N |  |  |  |  | 
100 | < 0.1 | 0.4 | > 10000 | Br.N=C(N)SCc1cccc2c1-c1c(CSC(=N)N)cccc1-2 |  |  |  |  | 
490 | 1.5 | 1.4 | > 10000 | Br.Cc1ccc(Sc2ccccc2CSC(=N)N)c(CSC(=N)N)c1 |  |  |  |  | 
80 | 0.1 | 0.2 | > 10000 | Br.N=C(N)SCc1cc(F)ccc1Sc1ccc([N+](=O)[O-])cc1CSC(=N)N | Dose-dependent effect | Active | Active |  | Non-toxic
340 | 0.2 | 0.9 | > 10000 | Br.N=C(N)SCc1cc(F)ccc1Oc1cc(Cl)ccc1CSC(=N)N |  |  |  |  | 
290 | 0.2 | 0.5 | > 10000 | N=C(N)SCc1cccc2cc3cccc(CSC(=N)N)c3nc12 |  |  |  |  | 
580 |  |  | > 10000 | N=C(N)SCc1ccccc1C(=O)c1ccc(F)cc1CSC(=N)N |  |  |  |  | 
50 | < 0.1 | 0.2 | > 10000 | Br.N=C(N)SCc1cccc2c1oc1c(CSC(=N)N)cccc12 |  |  |  |  | 
290 | < 0.1 | 0.1 | > 10000 | Br.CS(=O)(=O)c1ccc(Sc2ccc(F)cc2CSC(=N)N)c(CSC(=N)N)c1 |  |  |  |  | 
20 |  |  | > 10000 | N=C(N)SCc1cccc2c1oc1c(CSC(=N)N)cc(F)cc12 |  |  |  |  | 
160 |  |  | > 10000 | N=C(N)SCc1cc(F)ccc1Oc1ccc([N+](=O)[O-])cc1CSC(=N)N |  |  |  |  | 
580 | 0.4 | 0.3 | > 10000 | Br.N=C(N)SCc1cccc2c1C(=O)c1c(CSC(=N)N)cccc1-2 |  |  |  |  | 
370 | 0.1 | 0.7 | > 10000 | Br.N=C(N)SCc1ccccc1C(=O)c1cc([N+](=O)[O-])ccc1CSC(=N)N |  |  |  |  | 
180 | 0.1 | 1.4 | > 10000 | Br.N=C(N)SCc1ccccc1Sc1ccccc1CSC(=N)N | Dose-dependent effect | Active |  |  | Non-toxic
270 | < 0.1 | 0.4 | > 10000 | Br.N=C(N)SCc1c(Cl)ccc2c1oc1c(CSC(=N)N)c(Cl)ccc12 |  |  |  |  | 
150 | 0.3 | 0.2 | > 10000 | Br.N=C(N)SCc1ccccc1Sc1ccc(F)cc1CSC(=N)N |  |  |  |  | 
290 | 0.9 | 1.2 |  | Cc1cc(C)c(CSC(=N)N)c(C)c1CSC(=N)N |  |  |  |  | 
